# Measurements published in ChEMBL document CHEMBL2380254, “Optimization of tocotrienols as antiproliferative and antimigratory leads” (Eur J Med Chem, 2013).
# Key:
# Assay type in all cases: functional
# [1] = test system: UO-31; experiment: Growth inhibition of human UO31 cells assessed as cell growth at 10 uM after 48 hrs by sulforhodamine B assay; conditions: UO-31, 48 h, read-out: Activity
# Procedure, shortened: (§1)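 Single-dose NCI-60 test at 10 µM. Cells were grown in RPMI 1640 with 5% FBS and 2 mM L-glutamine, preincubated 24 h, with T0 plates TCA-fixed. Exposure was 48 h at 37 °C, 5% CO2. Cells were fixed with cold TCA (final 10%, 4 °C, 60 min), stained with SRB and read at 515 nm. Percent growth was taken relative to T0 and untreated control; negative values denote cell kill.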
# [2] = test system: CAKI-1; experiment: Growth inhibition of human CAKI-1 cells assessed as cell growth at 10 uM after 48 hrs by sulforhodamine B assay; conditions: CAKI-1, 48 h, read-out: Activity
# Procedure, shortened: (§2)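 NCI-60 single-dose screen at 10 µM: cells in RPMI 1640 with 5% FBS, preincubated 24 h, then exposed 48 h at 37 °C. TCA fixation (16% final for suspension cells), SRB staining, absorbance 515 nm. Percent growth relative to time-zero and untreated control plates; negative values indicate cell kill.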
# [3] = test system: A498; experiment: Growth inhibition of human A498 cells assessed as cell growth at 10 uM after 48 hrs by sulforhodamine B assay; conditions: A498, 48 h, read-out: Activity; procedure, shortened: as §2
# [4] = test system: 786-0; experiment: Growth inhibition of human 786-0 cells assessed as cell growth at 10 uM after 48 hrs by sulforhodamine B assay; conditions: 786-0, 48 h, read-out: Activity; procedure, shortened: as §2
# [5] = test system: OVCAR-4; experiment: Growth inhibition of human OVCAR4 cells assessed as cell growth at 10 uM after 48 hrs by sulforhodamine B assay; conditions: OVCAR-4, 48 h, read-out: Activity
# Procedure, shortened: (§3)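 Single-dose NCI-60 screen: adherent cells in RPMI 1640 with 5% FBS were exposed to 10 µM for 48 h at 37 °C after a 24 h preincubation. They were fixed in situ with cold TCA (10% final), stained with 0.4% SRB in 1% acetic acid, solubilized in 10 mM Tris base, and read at 515 nm. Percent growth was taken relative to time-zero and control plates.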
# [6] = test system: OVCAR-3; experiment: Growth inhibition of human OVCAR3 cells assessed as cell growth at 10 uM after 48 hrs by sulforhodamine B assay; conditions: OVCAR-3, 48 h, read-out: Activity; procedure, shortened: as §3
# [7] = test system: IGROV-1; experiment: Growth inhibition of human IGROV1 cells assessed as cell growth at 10 uM after 48 hrs by sulforhodamine B assay; conditions: IGROV-1, 48 h, read-out: Activity; procedure, shortened: as §2
# [8] = test system: SK-MEL-28; experiment: Growth inhibition of human SK-MEL-28 cells assessed as cell growth at 10 uM after 48 hrs by sulforhodamine B assay; conditions: SK-MEL-28, 48 h, read-out: Activity; procedure, shortened: as §3
# [9] = test system: SK-MEL-2; experiment: Growth inhibition of human SK-MEL-2 cells assessed as cell growth at 10 uM after 48 hrs by sulforhodamine B assay; conditions: SK-MEL-2, 48 h, read-out: Activity; procedure, shortened: as §3
# [10] = test system: LOX IMVI; experiment: Growth inhibition of human LOXIMVI cells assessed as cell growth at 10 uM after 48 hrs by sulforhodamine B assay; conditions: read-out: Activity; procedure, shortened: as §2
# [11] = test system: U-251; experiment: Growth inhibition of human U251 cells assessed as cell growth at 10 uM after 48 hrs by sulforhodamine B assay; conditions: U-251, 48 h, read-out: Activity; procedure, shortened: as §1
# [12] = test system: SF-539; experiment: Growth inhibition of human SF539 cells assessed as cell growth at 10 uM after 48 hrs by sulforhodamine B assay; conditions: SF-539, 48 h, read-out: Activity; procedure, shortened: as §3
# [13] = test system: HCT-15; experiment: Growth inhibition of human HCT15 cells assessed as cell growth at 10 uM after 48 hrs by sulforhodamine B assay; conditions: HCT-15, 48 h, read-out: Activity; procedure, shortened: as §2
# [14] = test system: CCRF-CEM; experiment: Growth inhibition of human CCRF-CEM cells assessed as cell growth at 10 uM after 48 hrs by sulforhodamine B assay; conditions: read-out: Activity; procedure, shortened: as §2
# [15] = test system: ACHN; experiment: Growth inhibition of human ACHN cells after 48 hrs by sulforhodamine B assay
# Procedure, shortened: (§4)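 NCI-60 screen: cells in RPMI 1640 with 5% FBS and 2 mM glutamine, 5000–40,000 cells/well, preincubated 24 h. Five concentrations (10-fold dilutions; 100 to 0.001 µM) applied for 48 h at 37 °C. TCA fixation, SRB stain, absorbance at 515 nm. Time-zero plates included; GI50 where 100×(T−T0)/(C−T0)=50.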
# [16] = test system: OVCAR-4; experiment: Growth inhibition of human OVCAR4 cells after 48 hrs by sulforhodamine B assay; conditions: OVCAR-4, 48 h
# Procedure, shortened: (§5)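 NCI-60 panel cells grown in RPMI 1640 with 5% FBS and 2 mM L-glutamine, seeded at 5000–40,000 cells/well and preincubated 24 h. Five 10-fold dilutions (0.001–100 µM) from DMSO stocks were added for 48 h at 37 °C. Adherent cells were fixed with cold TCA (10% final) for 60 min at 4 °C, stained with 0.4% SRB, and read at 515 nm. GI50 was set where 100×(T−T0)/(C−T0)=50.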
# [17] = test system: LOX IMVI; experiment: Growth inhibition of human LOXIMVI cells after 48 hrs by sulforhodamine B assay; procedure, shortened: as §4
# [18] = test system: SNB-19; experiment: Growth inhibition of human SNB19 cells after 48 hrs by sulforhodamine B assay; conditions: SNB-19, 48 h
# Procedure, shortened: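 NCI-60 five-dose screen. Cells were grown in RPMI 1640 with 5% FBS and 2 mM L-glutamine, plated at 5000–40,000 cells/well and incubated 24 h before dosing, with T0 plates TCA-fixed. DMSO stocks were diluted to doses of […] and exposed 48 h at 37 °C, 5% CO2. Cells were fixed with cold TCA (final 10%, 60 min, 4 °C), stained with 0.4% SRB in 1% acetic acid for 10 min, solubilized in 10 mM trizma base and read at 515 nm. GI50 is where 100×(T−T0)/(C−T0)=50.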
# [19] = test system: KM12; experiment: Growth inhibition of human KM12 cells after 48 hrs by sulforhodamine B assay; conditions: KM12, 48 h; procedure, shortened: as §4
# [20] = test system: NCI-H322M; experiment: Growth inhibition of human NCI-H322M cells after 48 hrs by sulforhodamine B assay; procedure, shortened: as §5
# [21] = test system: NCI-H460; experiment: Growth inhibition of human NCI-H460 cells after 48 hrs by sulforhodamine B assay; conditions: NCI-H460, 48 h; procedure, shortened: as §5
# [22] = test system: NCI-H226; experiment: Growth inhibition of human NCI-H226 cells after 48 hrs by sulforhodamine B assay; conditions: NCI-H226, 48 h; procedure, shortened: as §5
# [23] = test system: HL-60(TB); experiment: Growth inhibition of human HL-60(TB) cells after 48 hrs by sulforhodamine B assay; conditions: HL-60, 48 h
# Procedure, shortened: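 HL-60(TB) cells (suspension) grown in RPMI 1640 with 5% FBS and 2 mM L-glutamine. They were plated and preincubated for 24 h, with T0 plates fixed at that point. Drug was given at five 10-fold dilutions for 48 h at 37 °C. Settled cells were fixed with TCA (16% final), stained with 0.4% SRB in 1% acetic acid and read at 515 nm. GI50 was taken where 100×(T−T0)/(C−T0)=50.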
# [24] = test system: UACC-62; experiment: Growth inhibition of human UACC62 cells assessed as cell growth at 10 uM after 48 hrs by sulforhodamine B assay; conditions: UACC-62, 48 h, read-out: Activity; procedure, shortened: as §1
SMILES,growth at 10 µM [1],growth at 10 µM [2],growth at 10 µM [3],growth at 10 µM [4],growth at 10 µM [5],growth at 10 µM [7],growth at 10 µM [8],growth at 10 µM [10],growth at 10 µM [11],growth at 10 µM [12],growth at 10 µM [14],GI50 [15],GI50 [16],GI50 [17],GI50 [18],GI50 [19],GI50 [20],GI50 [21],GI50 [22],GI50 [23],further results
CC(C)=CCC/C(C)=C/CC/C(C)=C/CC[C@]1(C)CCc2c3c(cc(C)c2O1)OCN(CCc1ccc(O)cc1)C3,52.1%,70.3%,100%,69%,3.53%,0.45%,-83.8%,-93%,-32%,94.1%,2.75%,5.94 µM,5.36 µM,2.09 µM,5.89 µM,1.6 µM,6.2 µM,1.12 µM,5.4 µM,3.34 µM,growth at 10 µM [6]: 36.4%; growth at 10 µM [9]: 116%; growth at 10 µM [13]: 80.4%
CC(C)=CCC/C(C)=C/CC/C(C)=C/CC[C@]1(C)CCc2c3c(c(C)c(C)c2O1)OCN(CCCCO)C3,50.7%,70.1%,116%,72.8%,77.5%,48.2%,106%,-90.5%,14.8%,69.6%,39.9%,> 10 µM,3.11 µM,2.22 µM,3.03 µM,1.94 µM,> 10 µM,1.94 µM,> 10 µM,3.86 µM,growth at 10 µM [6]: 79.9%; growth at 10 µM [24]: 96.6%; growth at 10 µM [9]: 95.8%
CC(C)=CCC/C(C)=C/CC/C(C)=C/CC[C@]1(C)CCc2c3c(cc(C)c2O1)OCN(CCCCO)C3,54.9%,34%,103%,-49.2%,-94.8%,-15.1%,0.63%,100%,-90.5%,27.4%,-0.6%,16.3 µM,16.4 µM,11.3 µM,16 µM,11.9 µM,17.2 µM,6.18 µM,15.3 µM,18.8 µM,growth at 10 µM [6]: -20.8%; growth at 10 µM [24]: 68.5%; growth at 10 µM [13]: -53.9%
CC(C)=CCC/C(C)=C/CC/C(C)=C/CC[C@]1(C)CCc2c3c(c(C)c(C)c2O1)OCN(CCCCCCCCO)C3,27.9%,31.3%,117%,59.8%,57.9%,-53.1%,82.9%,-80.1%,34%,72.6%,10.4%,2.62 µM,2.81 µM,3.29 µM,2.47 µM,2.93 µM,2.7 µM,3.25 µM,2.79 µM,3.44 µM,growth at 10 µM [6]: 31.7%; growth at 10 µM [24]: 93.1%; growth at 10 µM [9]: 71.7%; growth at 10 µM [13]: 75.3%
CC(C)=CCC/C(C)=C/CC/C(C)=C/CC[C@]1(C)CCc2c3c(c(C)c(C)c2O1)OCN(CCCCCCO)C3,42.7%,47%,111%,33.7%,3.51%,-23.6%,63.1%,-88.4%,-75.2%,66.1%,5.83%,2.75 µM,2.49 µM,2.83 µM,2.48 µM,2.84 µM,2.71 µM,3.15 µM,2.81 µM,3.58 µM,growth at 10 µM [24]: 86.7%; growth at 10 µM [9]: 91.8%; growth at 10 µM [13]: 38.4%
